Where “and” joins values, the source holds several entries; their conditions need not be identical. Identical values can stand only once.
How the values were obtained:
Assay type in all cases: toxicity, cell-based
[1] = test system: HEK-293T; assay: Incucyte cell viability with HEK293T; settings: human, 10 µM, compound concentration 10 uM; further: filed as whole numbers so only -1 and 0 and 1 occur
[2] = test system: U2OS; assay: Incucyte cell viability with U2OS; settings: human, 10 µM, compound concentration 10 uM; further: filed as whole numbers so only -1 and 0 and 1 occur
[3] = test system: Fibroblast; assay: Incucyte cell viability with human fibroblast; settings: 10 µM, compound concentration 10 uM; further: filed as whole numbers so only -1 and 0 and 1 occur
[4] = test system: U2OS; assay: Multiplex assay against U2OS; settings: human, 1 µM, compound concentration 1 uM
Summary of the method: (§1)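 With compound added, live cells were imaged on a CQ1 microscope at 37°C and 5% CO2; staining with Hoechst33342, BioTracker Green Microtubule Cytoskeleton Dye, MitoTracker Red and Annexin V Alexa Fluor 680 had been done at seeding. The CellPathfinder machine-learning gating scheme split cells into Hoechst high-intensity objects or normal cells, normal cells into healthy, pyknosed or fragmented nuclei, and pyknosed cells into mitotic or apoptotic. The tubulin, mitochondrial-mass and membrane-permeability phenotypes are per cents of healthy-nucleus cells.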

[5] = test system: Fibroblast; assay: Multiplex assay against human fibroblast; settings: 1 µM, compound concentration 1 uM; summary of the method: as §1
[6] = 6 h, replicate number 1, timepoint 6 hours
[7] = 12 h, replicate number 1, timepoint 12 hours
[8] = 18 h, replicate number 1, timepoint 18 hours
[9] = 24 h, replicate number 1, timepoint 24 hours
[10] = 0 h, replicate number 1, timepoint 0 hours
[11] = 0 h, replicate number 2, timepoint 0 hours
[12] = 6 h, replicate number 2, timepoint 6 hours
[13] = 12 h, replicate number 2, timepoint 12 hours
[14] = 18 h, replicate number 2, timepoint 18 hours
[15] = 24 h, replicate number 2, timepoint 24 hours

Question: What does the source list for CS(=O)(=O)N1CCN(Cc2cc3nc(-c4cccc5[nH]ncc45)nc(N4CCOCC4)c3s2)CC1 [PICTILISIB]?
Answer: Growth Rate [1, 6]: 0; Growth Rate [1, 7]: 0; Growth Rate [1, 8]: 0; Growth Rate [1, 9]: 0; Growth Rate [2, 10]: 0; Growth Rate [2, 6]: 0; Growth Rate [2, 7]: 0; Growth Rate [2, 8]: 0; Growth Rate [2, 9]: 0; Growth Rate [3, 11]: 1; Growth Rate [3, 6]: 0; Growth Rate [3, 7]: 0; Growth Rate [3, 8]: 0; Growth Rate [3, 9]: 0; Population Apoptotic (%) ([4]; 12 h, replicate 1): 69% and 53%; Population Fragmented Nuclei (%) ([4]; 12 h, replicate 1): 22% and 12%; Population Healthy Nuclei (%) ([4]; 12 h, replicate 1): 35% and 77%; Population Hoechst High Intensity Objects (%) ([4]; 12 h, replicate 1): 4%; Population Membrane Permeable-Phenotype (%) ([4]; 12 h, replicate 1): 47% and 40%; Population Mitotic Cells (%) ([4]; 12 h, replicate 1): 30% and 46%; Population Normal (%) ([4]; 12 h, replicate 1): 95% and 96%; Population Tubulin-Different-Phenotype (%) ([4]; 12 h, replicate 1): 100% and 49%; Total Cell Count ([4]; 12 h, replicate 1): 150 and 194; Population Apoptotic (%) ([4]; 12 h, replicate 2): 74% and 45%; Population Fragmented Nuclei (%) ([4]; 12 h, replicate 2): 13%; Population Healthy Nuclei (%) ([4]; 12 h, replicate 2): 26% and 78%; Population Hoechst High Intensity Objects (%) ([4]; 12 h, replicate 2): 24% and 14%; Population Membrane Permeable-Phenotype (%) ([4]; 12 h, replicate 2): 55% and 27%; Population Mitotic Cells (%) ([4]; 12 h, replicate 2): 25% and 54%; Population Normal (%) ([4]; 12 h, replicate 2): 75% and 86%; Total Cell Count ([4]; 12 h, replicate 2): 91; Population Apoptotic (%) ([4]; 24 h, replicate 1): 91% and 73%; Population Fragmented Nuclei (%) ([4]; 24 h, replicate 1): 16% and 11%; Population Membrane Permeable-Phenotype (%) ([4]; 24 h, replicate 1): 84% and 29%; Population Normal (%) ([4]; 24 h, replicate 1): 77% and 97%; Total Cell Count ([4]; 24 h, replicate 1): 190 and 175; Population Apoptotic (%) ([4]; 24 h, replicate 2): 94% and 86%; Population Fragmented Nuclei (%) ([4]; 24 h, replicate 2): 21% and 13%; Population Healthy Nuclei (%) ([4]; 24 h, replicate 2): 28% and 75%; Population Hoechst High Intensity Objects (%) ([4]; 24 h, replicate 2): 23% and 10%; Population Mitotic Cells (%) ([4]; 24 h, replicate 2): 5% and 13%; Population Normal (%) ([4]; 24 h, replicate 2): 76% and 89%; Total Cell Count ([4]; 24 h, replicate 2): 159 and 98; Population Apoptotic (%) ([5]; 12 h, replicate 1): 64% and 41%; Population Fragmented Nuclei (%) ([5]; 12 h, replicate 1): 35% and 14%; Population Healthy Nuclei (%) ([5]; 12 h, replicate 1): 45% and 47%; Population Membrane Permeable-Phenotype (%) ([5]; 12 h, replicate 1): 5% and 11%; Population Mitochondria Different-Phenotype (%) ([5]; 12 h, replicate 1): 11% and 25%; Population Mitotic Cells (%) ([5]; 12 h, replicate 1): 35% and 58%; Population Normal (%) ([5]; 12 h, replicate 1): 83% and 50%; Population Pyknosed Nuclei (%) ([5]; 12 h, replicate 1): 18% and 37%; Total Cell Count ([5]; 12 h, replicate 1): 234 and 214; Population Apoptotic (%) ([5]; 12 h, replicate 2): 80% and 35%; Population Fragmented Nuclei (%) ([5]; 12 h, replicate 2): 72% and 48%; Population Healthy Nuclei (%) ([5]; 12 h, replicate 2): 18% and 22%; Population Hoechst High Intensity Objects (%) ([5]; 12 h, replicate 2): 38% and 35%; Population Membrane Permeable-Phenotype (%) ([5]; 12 h, replicate 2): 18% and 9%; Population Normal (%) ([5]; 12 h, replicate 2): 61% and 64%; Total Cell Count ([5]; 12 h, replicate 2): 94 and 76; Population Apoptotic (%) ([5]; 24 h, replicate 1): 65% and 68%; Population Fragmented Nuclei (%) ([5]; 24 h, replicate 1): 38% and 24%; Population Healthy Nuclei (%) ([5]; 24 h, replicate 1): 49% and 38%; Population Hoechst High Intensity Objects (%) ([5]; 24 h, replicate 1): 21% and 44%; Population Membrane Permeable-Phenotype (%) ([5]; 24 h, replicate 1): 4% and 2%; Population Mitotic Cells (%) ([5]; 24 h, replicate 1): 34% and 31%; Population Normal (%) ([5]; 24 h, replicate 1): 78% and 55%; Total Cell Count ([5]; 24 h, replicate 1): 258 and 181; Population Apoptotic (%) ([5]; 24 h, replicate 2): 80% and 73%; Population Fragmented Nuclei (%) ([5]; 24 h, replicate 2): 63% and 56%; Population Healthy Nuclei (%) ([5]; 24 h, replicate 2): 25% and 9%; Population Hoechst High Intensity Objects (%) ([5]; 24 h, replicate 2): 36% and 43%; Population Mitotic Cells (%) ([5]; 24 h, replicate 2): 20% and 26%; Population Normal (%) ([5]; 24 h, replicate 2): 63% and 56%; Population Tubulin-Different-Phenotype (%) ([5]; 24 h, replicate 2): 27% and 50%; Total Cell Count ([5]; 24 h, replicate 2): 69 and 78

Question: How did the “Growth Rate” value [1, 10] turn out when COc1cccc(OC)c1-c1cc(C(=O)NC2(C(=O)O)C3CC4CC(C3)CC2C4)nn1-c1ccnc2cc(Cl)ccc12 (centres undefined) [REMINERTANT] was run?
Answer: 0

Question: And the “Growth Rate” value [1, 6]?
Answer: 0

Question: And the “Growth Rate” value [1, 12]?
Answer: 1

Question: And the “Growth Rate” value [1, 7]?
Answer: 0

Question: And the “Growth Rate” value [1, 13]?
Answer: 1

Question: What about the “Growth Rate” value [1, 8] of the same compound?
Answer: 0

Question: What about the “Growth Rate” value [1, 9] of the same compound?
Answer: 0

Question: And the “Growth Rate” value [2, 10]?
Answer: 1

Question: And the “Growth Rate” value [2, 12]?
Answer: 1

Question: And the “Growth Rate” value [2, 7]?
Answer: 1

Question: What about the “Growth Rate” value [2, 8] of the same compound?
Answer: 0

Question: What about the “Growth Rate” value [2, 14] of the same compound?
Answer: 1

Question: And the “Growth Rate” value [2, 9]?
Answer: 0

Question: And the “Growth Rate” value [2, 15]?
Answer: 1

Question: And the “Growth Rate” value [3, 10]?
Answer: 0

Question: What about the “Growth Rate” value [3, 12] of the same compound?
Answer: 1

Question: And the “Growth Rate” value [3, 7]?
Answer: 1

Question: And the “Growth Rate” value [3, 13]?
Answer: 0

Question: What about the “Growth Rate” value [3, 8] of the same compound?
Answer: 1

Question: And the “Growth Rate” value [3, 14]?
Answer: 0

Question: And the “Growth Rate” value [3, 9]?
Answer: 1

Question: What about the “Growth Rate” value [3, 15] of the same compound?
Answer: 0

Question: For CC(C)CC(=O)N1CCc2nc(-c3ccc(Br)cc3)nc(N(C)Cc3ccccc3)c2C1 [THPP-1-NC], which “Growth Rate” value [1, 10] is on record?
Answer: 0

Question: And the “Growth Rate” value [1, 11]?
Answer: 1

Question: What about the “Growth Rate” value [1, 12] of the same compound?
Answer: 0

Question: And the “Growth Rate” value [1, 13]?
Answer: 0

Question: What about the “Growth Rate” value [1, 14] of the same compound?
Answer: 1

Question: What about the “Growth Rate” value [1, 9] of the same compound?
Answer: 1

Question: And the “Growth Rate” value [1, 15]?
Answer: 0

Question: And the “Growth Rate” value [2, 10]?
Answer: 0

Question: And the “Growth Rate” value [2, 6]?
Answer: 1

Question: What about the “Growth Rate” value [2, 12] of the same compound?
Answer: 0

Question: What about the “Growth Rate” value [2, 7] of the same compound?
Answer: 0

Question: And the “Growth Rate” value [2, 8]?
Answer: 0

Question: And the “Growth Rate” value [2, 14]?
Answer: 1

Question: And the “Growth Rate” value [2, 9]?
Answer: 0

Question: And the “Growth Rate” value [3, 11]?
Answer: 0

Question: And the “Growth Rate” value [3, 6]?
Answer: 1

Question: And the “Growth Rate” value [3, 12]?
Answer: 0

Question: What about the “Growth Rate” value [3, 7] of the same compound?
Answer: 0

Question: And the “Growth Rate” value [3, 8]?
Answer: 1

Question: What about the “Growth Rate” value [3, 14] of the same compound?
Answer: 0

Question: What about the “Growth Rate” value [3, 9] of the same compound?
Answer: 1

Question: And the “Growth Rate” value [3, 15]?
Answer: 0

Reference: ChEMBL document CHEMBL4689842, “EUbOPEN Chemogenomics Library wave 1” (2021)
